Screening results as filed in PubChem.
An excerpt weighted towards active compounds, which were near 4.3% of everything screened.
m5-HT2A agonist: mouse Htr2a agonists via beta-arrestin recruitment, primary screen, cell-based, luminescence | CHO-K1 mHTR2A beta-arrestin complementation; percent of 30 µM serotonin response | 0.66% of 360,000 active | activation, % at 7.6 µM;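 active means activation above a run cutoff, the mean activation of all tested compounds plus 3 SD, cut at about 14% in these data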
B2AR ag: beta2AR agonists driving receptor internalization, primary screen, cell-based, FAP fluorogen, flow cytometry | Beta-2 adrenergic receptor (Homo sapiens), P07550 | Am2.2-beta2AR cells | response, % (concentration not given with the values) | 0.43% of 340,000 active;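 active means response above a set limit, near 3 SD of response in nonfluorescent compounds, cut at about 42% in these data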
Target sequence (P07550 whole entry, looked up): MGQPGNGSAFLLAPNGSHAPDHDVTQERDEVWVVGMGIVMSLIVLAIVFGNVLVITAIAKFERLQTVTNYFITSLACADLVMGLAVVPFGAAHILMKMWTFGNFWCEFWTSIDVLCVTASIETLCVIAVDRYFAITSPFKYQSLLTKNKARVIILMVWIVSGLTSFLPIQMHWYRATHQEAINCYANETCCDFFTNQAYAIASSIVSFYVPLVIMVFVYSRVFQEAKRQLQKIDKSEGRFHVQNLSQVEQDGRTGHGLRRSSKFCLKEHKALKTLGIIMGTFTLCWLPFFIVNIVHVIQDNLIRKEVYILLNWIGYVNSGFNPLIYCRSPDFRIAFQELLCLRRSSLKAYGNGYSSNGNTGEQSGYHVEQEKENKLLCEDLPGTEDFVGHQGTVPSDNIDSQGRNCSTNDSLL
TAAR1 antag: human TAAR1 antagonists, primary screen, Fluo-8 calcium fluorescence, CHO RD-HGA16 cells; inhibition, % at 3 µM; 1.5% of 360,000 active; AID 624466, 2012; antagonist; Trace amine-associated receptor 1 (Homo sapiens), Q96RJ0;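 active means inhibition above a per-plate cutoff, the mean inhibition of test compounds on that plate plus 3 SD, cut at about 49% in these data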
Target sequence (Q96RJ0 whole entry, looked up): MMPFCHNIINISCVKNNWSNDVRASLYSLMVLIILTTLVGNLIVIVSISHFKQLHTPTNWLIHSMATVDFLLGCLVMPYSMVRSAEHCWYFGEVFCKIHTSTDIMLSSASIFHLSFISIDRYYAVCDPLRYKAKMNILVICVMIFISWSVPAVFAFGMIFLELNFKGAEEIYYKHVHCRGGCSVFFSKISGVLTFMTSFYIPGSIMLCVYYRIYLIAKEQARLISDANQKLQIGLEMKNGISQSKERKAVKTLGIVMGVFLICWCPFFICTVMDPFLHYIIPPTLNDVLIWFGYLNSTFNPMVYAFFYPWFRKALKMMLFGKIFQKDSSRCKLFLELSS
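System: RD-HGA16 CHO cells with stable hTAAR1 and Gα16 | Probe or stimulus: EC80 β-phenethylamine stimulus | Dosing: 3 µM, single point | Times: Dye loading 75 min at 37 °C, then 30 min room temperature | Measured by: Fluo-8 calcium-sensitive fluorescence | Read-out basis: % inhibition of agonist calcium response | Replicates: n of 1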
MC4R antag cAMP: MC4R antagonists of cAMP signaling, primary screen, cell-based, TR-FRET, antagonist arm of biased-ligand search. Melanocortin receptor 4 (Homo sapiens), P32245. inhibition, % at 6.5 µM. MC4R-expressing cells, MTII-stimulated cAMP, LANCE TR-FRET. AID 540295, 2011. 0.48% of 360,000 active;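 active means inhibition above its plate's cutoff, the mean of tested wells on that plate plus 3 SD, cut at about 29% in these data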
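System – human MC4R-expressing U2OS cells · Also added – Melanotan II · Dosing – one concentration, 6.5 µM nominal · Timing – 30-min compound, 1-h challenge, 1-h detection, room temperature · Measured by – Eu-cAMP/anti-cAMP TR-FRET, emission 671 nm · Replicates – singlicate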
TAAR1 ag: human TAAR1 agonists, primary screen, Fluo-8 calcium fluorescence, CHO RD-HGA16 cells | vehicle wells 0%, saturating PEA agonist 100% | activation, % at 3 µM | 0.99% of 360,000 active;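 active means activation above the mean activation of all test compounds in the run plus 3 SD, cut at about 38% in these data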
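Test system: RD-HGA16 (CHO) cells co-expressing Gα16 and hTAAR1; dosing: one-point dosing at 3 µM (nominal); timing: 17-24 h seeding, 75 min 37 °C dye, 30 min RT; signal: kinetic Fluo-8 calcium fluorescence; read-out basis: % activation relative to PEA EC100 response; controls: DMSO and PEA EC100; replicates: n 1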
MC4R ag barr: MC4R agonists recruiting beta-arrestin, primary screen, cell-based, luminescence, agonist arm of biased-ligand search. Melanocortin receptor 4 (Homo sapiens), P32245. U2OS MC4R beta-arrestin complementation; percent of melanotan II response, DMSO zero. 0.98% of 360,000 active. AID 540308, 2011. activation, % at 8.9 µM;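 active means activation above a per-plate cutoff, the mean activation of sample wells on that plate plus 3 SD, cut at about 8% in these data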
TAAR1 ag confirm: human TAAR1 agonists, retest of hits, confirmation, Fluo-8 calcium fluorescence, CHO RD-HGA16 cells; 82% of 2,400 active; shares compounds with TAAR1 ag; AID 651783, 2012; activation, % at 3 µM; scaled: DMSO 0%, maximal phenethylamine 100%;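 active means activation above a cutoff set at the run's mean compound activation plus 3 SD, cut at about 39% in these data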
Ga16 nonsel ag: nonselective calcium mobilization agonists, CHO-Ga16 cells, counter-screen for hTAAR1 agonist project, cell-based, fluorescence, CHO-Ga16 parental line. shares compounds with TAAR1 ag. Fluo-8 calcium fluorescence; normalized to maximal ATP response, DMSO zero. activation, % at 3 µM. 50% of 2,400 active;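 active means activation above the run cutoff, the mean activation over all tested wells plus 3 SD, cut at about 12% in these data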
TAAR1 desensitize: TAAR1 desensitization by agonist hits, confirmation, counter-screen for TAAR1 agonist project, cell-based, fluorescence, tachyphylaxis; inhibition, % at 3 µM; 46% of 2,400 active; AID 651951, 2012; shares compounds with TAAR1 ag; CHO RD-HGA16 hTAAR1, Fluo-8 calcium, beta-PEA response inhibition;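 active means inhibition above the run cutoff, the mean inhibition of all test compounds plus 3 SD, cut at about 49% in these data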;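 further: beta-PEA stimulus applied at its EC80; loss of beta-PEA calcium signal after compound pretreatment read as receptor desensitization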
Ga16 antag count: inhibition of ATP-evoked calcium response in CHO-Ga16 cells, counter-screen for TAAR1 agonist project, cell-based, fluorescence | shares compounds with TAAR1 ag | CHO-Ga16 ATP-induced calcium, Fluo-8 fluorescence | inhibition, % at 3 µM | 39% of 2,400 active | AID 651952, 2012;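 active means inhibition above the plate's mean compound inhibition plus 3 SD, computed per plate, cut at about 22% in these data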
Each line names hits and unclear results; the compound was inactive in the other large screens (follow-up assays come after a bar, where shown).

CC(C)OC(=O)CN1C(=O)S/C(=C/c2ccc(N3CCCCC3)o2)C1=O	TAAR1 antag 65.1, TAAR1 ag 63.3 | TAAR1 ag confirm 52.8 | Ga16 nonsel ag 55.5 | TAAR1 desensitize 58.8 | Ga16 antag count 64.1
CCOC(=O)c1c(NC(=O)CSc2nnc(C)s2)sc2c1CCCCC2	TAAR1 ag 58 | TAAR1 ag confirm 40 | Ga16 nonsel ag 23 | TAAR1 desensitize inactive | Ga16 antag count inactive
CC(C)c1c(C(=O)N/N=C/c2cccs2)nnn1-c1nonc1N	TAAR1 ag 90 | TAAR1 ag confirm 108 | Ga16 nonsel ag 72 | TAAR1 desensitize inactive | Ga16 antag count inactive
Cc1ccc(S(=O)(=O)N2CCCC2CNC(=O)C(=O)NC2CCCC2)cc1 (configuration not stated)	none
NS(=O)(=O)c1ccc(N2N=C(c3ccccc3)CC2c2ccccc2)cc1 (configuration not stated)	none
CCS(=O)(=O)N1CCN(c2ccc(C(=O)NC34CC5CC(CC(C5)C3)C4)cc2[N+](=O)[O-])CC1	none
Cc1cc(C)c2c(=O)n(CC(=O)Nc3ccc(Br)c(C)c3)sc2n1	TAAR1 antag 53.5, TAAR1 ag 85.8 | TAAR1 ag confirm 100.5 | Ga16 nonsel ag 67.8 | TAAR1 desensitize 70.8 | Ga16 antag count 64.0
O=C1C(Cl)=C(NCCc2ccccc2)C(=O)N1CCc1ccccc1	TAAR1 antag 65.7, TAAR1 ag 43.2 | TAAR1 ag confirm 73.3 | Ga16 nonsel ag inactive | TAAR1 desensitize 83.2 | Ga16 antag count 32.2
O=C(NCCc1ccccc1)c1[nH]c(C(F)(F)F)nc1-c1ccccc1	TAAR1 ag 69 (no result: B2AR ag, MC4R antag cAMP, MC4R ag barr) | TAAR1 ag confirm 80 | Ga16 nonsel ag inactive | TAAR1 desensitize 58 | Ga16 antag count inactive
Cc1cc(C)n(-c2nc3ccccc3nc2Nc2ccc3c(c2)OCO3)n1	none
c1ccc(CN(CC2=NCCN2)c2ccccc2)cc1	TAAR1 ag 65.9 | TAAR1 ag confirm 91.5 | Ga16 nonsel ag inactive | TAAR1 desensitize 67.0 | Ga16 antag count inactive
C=CCNc1nc(-c2ccccc2)nc(-n2ccnc2)n1	TAAR1 ag 46.3 | TAAR1 ag confirm inactive | Ga16 nonsel ag inactive | TAAR1 desensitize inactive | Ga16 antag count inactive
CC(=O)Nc1sc(N/N=C/c2ccc(N(C)C)cc2)nc1-c1ccc(C)cc1	none
O=C(NC(=S)Nc1cc(Cl)ccc1N1CCOCC1)c1ccccc1[N+](=O)[O-]	none
Nc1ccn([C@@H]2O[C@H](C(=O)N3CCN(C(=O)C(F)(F)F)CC3)[C@@H](O)[C@H]2O)c(=O)n1	none (no result: m5-HT2A agonist, B2AR ag, MC4R antag cAMP, MC4R ag barr)
CCOc1ccc(Oc2ccc(NC(=O)CSc3nncn3C)cc2)cc1	none
c1ccc(CC2=NCCN2)cc1	TAAR1 antag 63.3, TAAR1 ag 75.0 | TAAR1 ag confirm 91.6 | Ga16 nonsel ag inactive | TAAR1 desensitize 76.1 | Ga16 antag count inactive
O=C(NCCc1ccc(O)cc1)c1[nH]c(C(F)(F)F)nc1-c1ccccc1	TAAR1 antag 69, TAAR1 ag 92 (no result: B2AR ag, MC4R antag cAMP, MC4R ag barr) | TAAR1 ag confirm 94 | Ga16 nonsel ag inactive | TAAR1 desensitize 90 | Ga16 antag count inactive
C=CCn1c(C)cc(C(=O)COC(=O)CCc2cc(OC)c(OC)c(OC)c2)c1C	none
Fc1cccc(CCN2CCNC[C@@H]2Cc2ccccc2)c1	none
Cc1ccc(-n2nnc3c(=O)n(CC(=O)NCc4ccccc4)cnc32)cc1	TAAR1 ag 42 | TAAR1 ag confirm inactive | Ga16 nonsel ag inactive | TAAR1 desensitize inactive | Ga16 antag count inactive
O=[N+]([O-])c1ccc(COc2cccc(CO)c2)cc1	none (no result: m5-HT2A agonist, B2AR ag, MC4R antag cAMP, MC4R ag barr)
O=C(CCNC(=O)N1CC(=O)Nc2ccccc21)NCc1ccc(Cl)cc1	none (no result: B2AR ag)
COc1cccc(C2NC(=S)NC(C)=C2C(C)=O)c1 (configuration not stated)	none (no result: m5-HT2A agonist, B2AR ag, MC4R antag cAMP, MC4R ag barr)
CC1Cc2ccccc2N1C(=O)CN1CCc2ccccc2C1 (configuration not stated)	TAAR1 ag 71.7 | TAAR1 ag confirm 76.7 | Ga16 nonsel ag inactive | TAAR1 desensitize inactive | Ga16 antag count inactive
Cc1cccc(C)c1OCC(O)CN1CCc2ccccc2C1 (configuration not stated)	none
COc1ccc(NC(=O)C2CC(=O)NC(Nc3cccc(C)c3)=N2)cc1 (configuration not stated)	TAAR1 ag 51.0 | TAAR1 ag confirm 53.7 | Ga16 nonsel ag inactive | TAAR1 desensitize inactive | Ga16 antag count inactive
Cc1nc(NC(=O)c2ccc(Br)o2)ccc1Br	none
COc1cccc(CCNC(=O)CCc2nnc(-c3cc(C)oc3C)o2)c1	none
FC(F)(F)c1cc(CCN2CCNC[C@@H]2Cc2ccccc2)cc(C(F)(F)F)c1	TAAR1 ag 57.1 | TAAR1 ag confirm 58.5 | Ga16 nonsel ag 16.7 | TAAR1 desensitize inactive | Ga16 antag count inactive
Cc1cnc(C(=O)NNC(=O)c2ccc(Br)cc2)cn1	none
